Our source for the yeast fitness values is the RNAGym collection of RNA variant scans (doi:10.1126/science.aae0568).

Variants at the floor of the assay were thinned out.

B1: tRNA (parent)
chain: GUUCCGUUGGCGUAAUGGUAACGCGUCUCCCUCCUAAGGAGAAGACUGCGGGUUCGAGUCCCGUACGGAACG

The variants in this data set derive from B1. The experiment in a line: yeast fitness relative to wild type (ratio to wild type); higher = fitter; tRNA-Arg(CCU), competitive growth, 37 C, YPD. The essentials: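 Amplicons of the tRNA-Arg(CCU) gene were sequenced, 100-nucleotide paired-end, from the start population and from each end population of a pooled yeast competition. The competition, in six parallel replicates, lasted 24 hours in YPD at 37°C. Fitness relative to wild type was calculated from changes in genotype frequencies. Genotypes had to have ≥ 100 starting reads, and estimates < 0.5 were set to 0.5.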
Regarding GUUCCGUUGGCGUAAUGGUAACGCGUCUCCCUCCUAAGGAGAAGACUGCGGGUUCAACUCCCGUACGGAACG [G56A G58C], the yeast fitness amounted to 0.95.
For GCUCCGUUGGCGUAAGGGUAACGCGUCUCCCUCCUAAGGAGAAGACUGCGGGUUCGAGUCCCGUACGGAGCG [U2C U16G A70G], the yeast fitness stood at 1.06.
As to GUUCCGUUGGCGUAAUGGCCACGCGUCUCCCUUCAAAGGAGAAGACUGAGGGUUCGAGUCCCGUACGGAACG [U19C A20C C33U U35A C49A], the yeast fitness came to 0.539.
The figure for GUUCCGUUGGCGUAAUGGUAACGCGGUUCCCUCCUAAGGAGAAGACUGCGGGUUCGAGUCCCGUACGGUACG [U26G C27U A69U] is 0.696.
For GUUCCGUUGACGUAAUGGUAACGCGUCUCCCUCCUAAGGAGAAGCCUGUGGGUUCGAGUCCCGUACGGAACG [G10A A45C C49U], the yeast fitness came out at 0.652.
The figure for GUUCCGUUGGCGUAAUGGUAAUGCGUCUCCCUCCUAAGGAGAAGACUGCGGGUCAGAGUCCCGUGUGGAACG [C22U U54C C55A A65G C66U] is at most 0.5.
With GUUCGGUUGGCGUCAUGGUAACGCGUCUACGUCCUGAGGAGAAGACUGCGGGUACGAGUCCCGUACGGAACG [C5G A14C C29A C31G A36G U54A] the figure was at most 0.5; with GUUCCGUGGGCGUAAUGCUAACGCGUCUCCCUCCUAAGGAGAAGACUGUGGGUUCGAAUCCCGUACAGAACG [U8G G18C C49U G58A G67A], at most 0.5; with GUUCCGUUGGCGUAAUGGCAACGCGUCUUCCUCCUAAGGAGCAGACUGCGGGUUCGGGUCCCGUACGGAACG [U19C C29U A42C A57G], 0.541.
The figure for GUUCCGUUGGCGUAAUGGUAACGCGUCGCCGUCCUAAGGAGAAGACUGCGGGUUCGAGACGCGUACGGAACG [U28G C31G U59A C61G] is at most 0.5; for GUACCGUUGGCGUAAUGGUAACGCGUCUCCCUCCGAAGGAGAUGACUGCGGGUUCGCGUCCAGUAAGGAACG [U3A U35G A43U A57C C62A C66A] it is at most 0.5; for GUUCCGUUGGCGUAAUGGUAACGCGUGUACCUCCUAAGGAGAAGACUGCGGGUUCGAGUCCUGUACGGAACG [C27G C29A C62U] it is 0.647.
For the variant GUUCCGUUGGCGUAAUGGUUACGCGUCUGCCUCCUAAGGAGAAGACUGCGGGUUCGAGUCUCGUACGGAACG [A20U C29G C61U], the yeast fitness is at most 0.5.
As for GUUCCGUUGGAGUAAUGGUAACGCGUCUCCCUCCUAAGGAGAAGACUGCGGAUUCGAGUCCUGUACGGAACG [C11A G52A C62U], the yeast fitness is at most 0.5.
With GUUCCGUUGGCGUAAUGGUAACGCGUCUCCCUCCUAAGGAGAAGACUGCGGGUUCGAGUCCGGUACGGAGCG [C62G A70G] the figure was 0.752; with GUUCCGUUGGCGUAAUGGUAAUGCGUCUCCCUCCUAAGGAGAAGAGUGAGGGUUCAAGUACCGUACGGACCG [C22U C46G C49A G56A C60A A70C], 0.534; with GUUCCGUUGGCGUAAUGGUAACGCGUUUCCCUACUAAGGAGAAGACUGCGGGUUCGAGUCCCGUACGGAACG [C27U C33A], 0.618.
GUUCCGUUGGCGUAAUGGUAACGCGUCUGCCUCCUAAGGAGAAGACUACGGGUUGGGGUCCCGUACGGAACG [C29G G48A C55G A57G]: the yeast fitness is at most 0.5.
With GUUCCGUUGCCGUAAUGGUAACGCGUCUGCCUCCUAAGGAGUAGACUGCGGGUUCGAAUCCCAUACAGAACG [G10C C29G A42U G58A G63A G67A] the figure was at most 0.5; with GUUCCGUUGGCGUAAUGGUAAGGCGUCUCCCUCCUACGGAGAAGACUGCGGGUUCGAGUCCCGUACGGAACG [C22G A37C], 0.721; with GUUCCGUUGGCGUAAUGGUAACGCGUCUCCCUCCUAAGGAGAAGUCUGCGGGUUCGAGUCCCCUUCGGAACG [A45U G63C A65U], 0.727.
Take GUUCCGUUGGUGUAAUGGUAACGCGUCCCGCUCCUAAGGAGAAGACUGGGGGUUCGAGUCCCGUACGGAACG [C11U U28C C30G C49G]: the yeast fitness was at most 0.5.
For the variant GUUCCGUUGGCGUAAUGGUAACACGUCUCCCUCCUAAGGAGAAGUCUGCGGGUUCGAGUCCCGUACGGAACG [G23A A45U], the yeast fitness came out at 0.674.
Turning to GUUCCGUUGGCGUAAUGGUAACGCGUAUCCCUCCUAAGGAGAAGACUGCGGGUUCGAGUCCCGUACGGAGCG [C27A A70G], the yeast fitness came to 0.857.
In the case of GUUCCGUCGGCGUAAUGGUAACGGGUCUCCCUCCUAACGAGAAGACUGCGGGUUCGUGUCCCGUACGGAACG [U8C C24G G38C A57U], the yeast fitness is at most 0.5.
As to GUCCCGUUGGCGUAAUGGUAACGCGUGUCCCUACUAAGGAGAAGACUGCGAGUUCGAGUCCCGUACGGAACG [U3C C27G C33A G51A], the yeast fitness is at most 0.5.
The figure for GUUCCGUUGGCGUAAUGGUAACGCGUCUCCCUCCUCAGGAGAAGACUGCGGGUUCGAGUCCCCUACGGAACG [A36C G63C] is 0.558.
For GUUCCGUUGGCGUAAUGGUAACGCGUCUCACUCCUAAGGAGAAGACUACGGGUUCGAGUCCCGUACGGAACG [C30A G48A], the yeast fitness turned out to be 1.06.
As to GUUCCGUUGGCGUAAUGGUAAUGCGUCGCCCUCCUAAGGAGAAGGCUGCGGGUUCGAGUCCCGUACGGAACG [C22U U28G A45G], the yeast fitness is at most 0.5.
In the case of GUUCGGUCGGCGUCAUGGUAACGCGUCUACGUCCUAAGGAGAAGACUGCGGGUACGAGUCCCGUACGGAACG [C5G U8C A14C C29A C31G U54A], the yeast fitness is at most 0.5.
With GUUCCGCUGGCGUAAUGGUAACGCGUUUCCCUCCUAAGGAGAAGACUGCGGGUUCGAGUACCGUACGGAACG [U7C C27U C60A] the figure was at most 0.5; with GUUCCGUUGGCCUAAUGGUAACGCGUCUCCCUCCUAUAGAGAAGACUGCGGGUUGGAGUCCCGUACGGAACG [G12C A37U G38A C55G], at most 0.5.
On to GUUACGUUGGCGUAAUGGUUACGUGGUUCCCUCCUCAGGAGAAGUCUGCGGGUUGGAGUCCCGUACGGAACG [C4A A20U C24U U26G C27U A36C A45U C55G], for which the yeast fitness worked out at 0.607.
The figure for GUUCCGUUGGCGUAAUGGUAGCGCGUCUCCCUCCUAAGGAGAAGACUGCGGGUUCGAGUCUCGUACGGAACG [A21G C61U] is 1.
With GUUCUGUUGGCGUAAUGGUCACGUGUCUCCCUCGUAAGGAGAAGACUGCGGGUUCGAGUCCCGUACGGAACG [C5U A20C C24U C34G] the figure was at most 0.5; with GUUCCGUUGGCGUCAUGGUAACGCGUAUCCCUCCUAAGGAGAAGACUGCGGGUACGAGUCCCGUACGGGACG [A14C C27A U54A A69G], 0.647.
The figure for GUUCCGUUGGCGUAAUGGUAACGCGUCUCCCUCCUAAGGAGAAGACUGCGGGUUUGAGUCCCGUACGGUACG [C55U A69U] is 0.684.
